{"source": "the RNAGym collection of RNA variant scans (doi:10.1126/science.aae0568)", "parents": {"B1": {"name": "tRNA (parent)", "chain": "GUUCCGUUGGCGUAAUGGUAACGCGUCUCCCUCCUAAGGAGAAGACUGCGGGUUCGAGUCCCGUACGGAACG"}}, "note": "This sample holds only a part of the variants without activity."}
{"variants_of": "B1", "assay": "yeast fitness relative to wild type (ratio to wild type); higher = fitter; tRNA-Arg(CCU), competitive growth, 37 C, YPD", "procedure,_shortened": "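Variants of the tRNA-Arg(CCU) gene, chemically synthesised with a 3% per-site mutation rate at 69 sites, were placed at the native genomic locus in Saccharomyces cerevisiae. The pooled strains were competed in YPD at 37°C for 24 hours in six parallel replicates. Gene amplicons from the start population and from each end population were read by 100-nucleotide paired-end sequencing. Darwinian fitness relative to wild type came from changes in genotype frequencies; genotypes needed ≥ 100 starting reads, and estimates < 0.5 were set to 0.5.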"}
{"variant": "GUUCCGUUGGCGUAAUAGUAACGCGUCUCCAACCUAAGGAGAAGACUGCGGGUUCGGGUCCCGUACGGAACG", "note": "[G17A C31A U32A A57G]", "yeast fitness": 0.545}
{"variant": "GUUCCGUUGGCGUAAUAGUAACGCGUCUCCCUUCUAAGGAGAAGACUGCGGGUUCGAGGCCCGUACGGAACG", "note": "[G17A C33U U59G]", "yeast fitness": 0.501}
{"variant": "GUUCCGUUGGCGUAAUAGUAACGCGUCUCCGUCCUAACGAGAAGACUGCGGGUUCGAGUCCCCUACGGAACG", "note": "[G17A C31G G38C G63C]", "yeast fitness": "≤ 0.5"}
{"variant": "GUUCCGUUGGCGUAAUAGUAACGCGUCUCCCUCAUAAGGGGAAGACUGCGGGUUCGAGUCCCGUAUGGAACG", "note": "[G17A C34A A40G C66U]", "yeast fitness": 0.524}
{"variant": "GUUCCGUUGGCGUAAUAGUAACGCGUCUCCCUCCUAAGGAGAAGACUGCGGGUUGGAGUCCCGUACGGACCG", "note": "[G17A C55G A70C]", "yeast fitness": "≤ 0.5"}
{"variant": "GUUCCGUUGGCGUAAUAGUAACGCGUCUCCCUCCUAAGGAGAAGAAUGCGGGUUCGAGUCCCGUGCGGAACG", "note": "[G17A C46A A65G]", "yeast fitness": "≤ 0.5"}
{"variant": "GUUCCGUUGGCGUAAUAGUAACGCGUCUCGCUCCUAAGGAGAAGACUACGGGCUCGAGUCCCGUACGGAACG", "note": "[G17A C30G G48A U53C]", "yeast fitness": "≤ 0.5"}
{"variant": "GUUCCGUUGGCGUAAUAGUAACGGGUGUCCCUCCUAAGGAGAAGACUGCGGGUUCGAGUCCCGUACGGAACG", "note": "[G17A C24G C27G]", "yeast fitness": 0.57}
{"variant": "GUUCCGUUGGCGUAAUAGUAACGCGUCUCCCUCCUAAGGAGAAGAGUGCGGGUUCGAGUCCCGUACGGAUCG", "note": "[G17A C46G A70U]", "yeast fitness": 0.578}
{"variant": "GUUCCGUUGGCGUAAUAGUAACGCGUCUCCCUCAUAAGGAGAAGACUGCGGGUUGGAGUCCCGUACGGAACG", "note": "[G17A C34A C55G]", "yeast fitness": "≤ 0.5"}
{"variant": "GUUCCGUUGGCGUAAUAGUAACGGGUGUCCCUCCUAAGGAGAAGACUGCGGGUUCGAGUCCCGUACGGCACG", "note": "[G17A C24G C27G A69C]", "yeast fitness": "≤ 0.5"}
{"variant": "GUUCCGUUGGCGUAAUAGUAACGCGUGUCCCUCCUAAGGAGAAGACUGCGGGUUCGAGACCCGUAAGGAACG", "note": "[G17A C27G U59A C66A]", "yeast fitness": "≤ 0.5"}
{"variant": "GUUCCGUUGGCGUAAUAGUAACGCGUCUUCCUUCUAAGGAGAAGACUGCGGGUUCGAGUGCCGUACGGAACG", "note": "[G17A C29U C33U C60G]", "yeast fitness": 0.594}
{"variant": "GUUCCGUUGGCGUAAUAGUAACGCGUCUCACUCCUAAGGAGAAGACUGCGGGUUCGAGUGCAGUACGGAACG", "note": "[G17A C30A C60G C62A]", "yeast fitness": "≤ 0.5"}
{"variant": "GUUCCGUUGGCGUAAUAGUAACGCGUCUCACUCCUCAGGAGAAGACUGCGGGUUCGAGUCCCGUACGGAACG", "note": "[G17A C30A A36C]", "yeast fitness": "≤ 0.5"}
{"variant": "GUUCCGUUGGCGUAAUAGUAACGCGUCUCCCUGCUAAGGAGAAGACUGCGGGUUCGAGUCCCGUACGGAACG", "note": "[G17A C33G]", "yeast fitness": "≤ 0.5"}
{"variant": "GUUCCGUUGGCGUAAUAGUAACGCGUCUCCCUCCUAAGGAGAAGACUGCGGGUUCGAGUAACGUACGGAACG", "note": "[G17A C60A C61A]", "yeast fitness": "≤ 0.5"}
{"variant": "GUUCCGUUGGCGUAAUAGUAACGCGUCUCCUUCCCAAGGAGAAGACUGCGGGUUCAGGUCCCGUACGGAACG", "note": "[G17A C31U U35C G56A A57G]", "yeast fitness": "≤ 0.5"}
{"variant": "GUUCCGUUGGCGUAAUAGUAACGCGUCUCCCUCCUAAGGAGAAGAUUGCGCGUUCGAGUCCCGUACGGAACG", "note": "[G17A C46U G51C]", "yeast fitness": 0.647}
{"variant": "GUUCCGUUGGCGUAAUAGUAACGCGUCUCCCUCCUAAGGAGAAGACUGGGGGCUCGAGUCCCGUACGGAACG", "note": "[G17A C49G U53C]", "yeast fitness": "≤ 0.5"}
{"variant": "GUUCCGUUGGCGUAAUAGUAACGCGUGUCCCUCCUAAGGAGAAGACUGCGGGUUCGAGUCCCGUACGGAACG", "note": "[G17A C27G]", "yeast fitness": 0.535}
{"variant": "GUUCCGUUGGCGUAAUAGUAACGCGUUUCCCUCCUAAGGAGAAGACUGCGGGUUCGAGUCCCGUACGGAACG", "note": "[G17A C27U]", "yeast fitness": 0.711}
{"variant": "GUUCCGUUGGCGUAAUAGUAACGCGUCUUCCUUCUAAGGAGAAGACUGCGGGUUCGCGUCCCGUACGUAACG", "note": "[G17A C29U C33U A57C G68U]", "yeast fitness": "≤ 0.5"}
{"variant": "GUUCCGUUGGCGUAAUAGUAACGCGUCUCCCUCCUAAGGAGAAGACUGCGGGUUCGAGUACCGUACGGAACG", "note": "[G17A C60A]", "yeast fitness": "≤ 0.5"}
{"variant": "GUUCCGUUGGCGUAAUAGUAACGCGUCUCCGUCCUAAGGAGAACACUGCGGGUUCGAGUCCCGUACGGUACG", "note": "[G17A C31G G44C A69U]", "yeast fitness": 0.528}
{"variant": "GUUCCGUUGGCGUAAUAGUAACGCGUCUCUCUCCUAAGGAGAAGACUGUGGGUUCGAGUCCCGUACGGAACG", "note": "[G17A C30U C49U]", "yeast fitness": "≤ 0.5"}
{"variant": "GUUCCGUUGGCGUAAUAGUAACGCGUCUCCCUCCUAAGGAGAAGACUGAGGGUUCGAGUCCCGUACGGAACG", "note": "[G17A C49A]", "yeast fitness": 0.677}
{"variant": "GUUCCGUUGGCGUAAUAGUAACGCGUCUCCCUCCUAAGGAGAAGAAUGCGGGUUCGAGUCGCGUACGGGACG", "note": "[G17A C46A C61G A69G]", "yeast fitness": "≤ 0.5"}
{"variant": "GUUCCGUUGGCGUAAUAGUAACGCGUCUCCAUUCUAAGGAGAAGACUGCGGGUUCGAGUCCCGUACGGAACG", "note": "[G17A C31A C33U]", "yeast fitness": "≤ 0.5"}
{"variant": "GUUCCGUUGGCGUAAUAGUAACGCGUCUUCCUCCGACCGAGAAGACUGGGGGUUCGAGUCCCGUACGGAACG", "note": "[G17A C29U U35G A37C G38C C49G]", "yeast fitness": 0.545}
{"variant": "GUUCCGUUGGCGUAAUAGUAACGCGUCUUCCUCCUAAGGAGAAGACUGAGGGUUCGAGUCCUGUACGGAACG", "note": "[G17A C29U C49A C62U]", "yeast fitness": "≤ 0.5"}
{"variant": "GUUCCGUUGGCGUAAUAGUAACGCGUCUCCCUCAUAAGGAGAAGACUGCGGGUUCGAGUCCGGUACGGAACG", "note": "[G17A C34A C62G]", "yeast fitness": "≤ 0.5"}
{"variant": "GUUCCGUUGGCGUAAUAGUAACGCGUCUCCCUCCUAAGGAGAAGACUGAGGGUACGAGUCCCGUACGGAACG", "note": "[G17A C49A U54A]", "yeast fitness": 0.614}
{"variant": "GUUCCGUUGGCGUAAUAGUAACGCGUCUCCCUCGUAAGGAGAAGACUGCGGGUUCGAGUCCCGUUCGGAACG", "note": "[G17A C34G A65U]", "yeast fitness": "≤ 0.5"}
{"variant": "GUUCCGUUGGCGUAAUAGUAACGCGUCUCCUUCCUAAGGAGAAGACUGGGGGUUCGAGUCCCGUACGGUACG", "note": "[G17A C31U C49G A69U]", "yeast fitness": "≤ 0.5"}
{"variant": "GUUCCGUUGGCGUAAUAGUAACGCGUCUCCCUCCUAAGGAGAAGACUGUGGGUUCGAGUCCAGUACGGAACG", "note": "[G17A C49U C62A]", "yeast fitness": "≤ 0.5"}
{"variant": "GUUCCGUUGGCGUAAUAGUAACGCGUGUCCCUCCUAAGGAGAAGACUGCGGGUUCGAGUCCCGUACAGAACG", "note": "[G17A C27G G67A]", "yeast fitness": 0.573}
